The source made the active and inactive calls.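 The calls were made as follows, unless noted: active = viability at or under a set limit in both replicates, limit being median viability minus 3 SD (cut at about 48% in these data, passing the limit was not always enough); inconclusive = at or under the limit in just one replicate; inactive = at or above the limit in both replicates.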
Legend:
[1] = Her2 expression decrease, cell viability multiplex – SKBR3 breast tumor cells, AlphaScreen, ATP viability, primary screen (AID 461;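 active = Her2 level under about 52% in both replicate screens, with viability over 70% of control, limit read from the data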;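 as to Her2 level: lower value means less Her2 protein in the cells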;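 as to viability: percent of carrier control wells set as 100% viability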); settings: SKBR3 Her2 protein level, 18-24 h, measured here: SKBR3 viability, ATP luminescence, at 10 µM
[2] = biological target: Receptor tyrosine-protein kinase erbB-2 (Homo sapiens) (UniProt P04626); experiment: as above; settings: 18-24 h, at 10 µM, stronger effect = lower value
[3] = reduced viability of SK-BR-3 breast cancer cells – cell-based, 24 h, human, pilot screen (AID 572;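 active = viability at or below 10% of carrier control in both of two separate runs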;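 also: compound exposure lasted between 18 and 24 h rather than exactly 24 h; 100% = carrier-treated control wells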); settings: SK-BR-3 viability, CellTiter-Glo luminescence, at 10 µM, stronger effect = lower value
[4] = HUVEC growth inhibition – cell-based, human, primary screen (AID 575;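 active = viability at or below 30% in both replicate assays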;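 also: 100% = median of untreated cell wells with 0.1% DMSO on each plate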); settings: HUVEC proliferation, CellTiter-Glo luminescence, 72 h; at 10 µM; stronger effect = lower value
Method in brief: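 Test system – primary HUVEC, no more than 12 passages · Dosing – one dose, 10 µM final, 0.1% DMSO · Times – 72 h treatment at 37 °C · Measured by – ATP-based CellTiter-Glo luminescent read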

[5] = H69AR cell proliferation blockers – human, duplicate replicates, primary screen (AID 580); settings: H69AR lung tumor cells viability, ATP luminescence, 72 h; at 10 µM; stronger effect = lower value;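 also: 100% = mean luminescence of untreated wells and 0% = no signal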
[6] = MRP1 drug-resistance reversers in H69AR cells – cell-based, doxorubicin co-treatment, pilot screen (AID 601;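 active = viability loss from added drug above about 55%, and viability with drug at most 40%, in both replicates, limit read from the data, passing the limit was not always enough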); settings: CellTiter-Glo, 72 h, at 10 µM; for differential viability (reversal): stronger effect = higher value
[7] = yeast transport mutant growth inhibition pilot in 384-well plates, post-Golgi transport modulator project (AID 636; in the data active = inhibition above about 31%); settings: absorbance 615 nm, about 18 h, stronger effect = higher value
[8] = growth suppression of yeast trafficking mutant, preliminary HTS, modulators of trafficking downstream of Golgi apparatus project, 1536-format plate, OD 615 nm (AID 637; in the data active = inhibition above about 30%); settings: yeast transport mutant growth, absorbance 615 nm, 18 h; stronger effect = higher value
[9] = H69AR cells + 2 uM doxorubicin, measured here: viability with 2 uM doxorubicin, stronger effect = lower value
[10] = H69AR cells, compound alone cytotoxicity

Sequence of Receptor tyrosine-protein kinase erbB-2 (Homo sapiens) (P04626 whole entry, looked up): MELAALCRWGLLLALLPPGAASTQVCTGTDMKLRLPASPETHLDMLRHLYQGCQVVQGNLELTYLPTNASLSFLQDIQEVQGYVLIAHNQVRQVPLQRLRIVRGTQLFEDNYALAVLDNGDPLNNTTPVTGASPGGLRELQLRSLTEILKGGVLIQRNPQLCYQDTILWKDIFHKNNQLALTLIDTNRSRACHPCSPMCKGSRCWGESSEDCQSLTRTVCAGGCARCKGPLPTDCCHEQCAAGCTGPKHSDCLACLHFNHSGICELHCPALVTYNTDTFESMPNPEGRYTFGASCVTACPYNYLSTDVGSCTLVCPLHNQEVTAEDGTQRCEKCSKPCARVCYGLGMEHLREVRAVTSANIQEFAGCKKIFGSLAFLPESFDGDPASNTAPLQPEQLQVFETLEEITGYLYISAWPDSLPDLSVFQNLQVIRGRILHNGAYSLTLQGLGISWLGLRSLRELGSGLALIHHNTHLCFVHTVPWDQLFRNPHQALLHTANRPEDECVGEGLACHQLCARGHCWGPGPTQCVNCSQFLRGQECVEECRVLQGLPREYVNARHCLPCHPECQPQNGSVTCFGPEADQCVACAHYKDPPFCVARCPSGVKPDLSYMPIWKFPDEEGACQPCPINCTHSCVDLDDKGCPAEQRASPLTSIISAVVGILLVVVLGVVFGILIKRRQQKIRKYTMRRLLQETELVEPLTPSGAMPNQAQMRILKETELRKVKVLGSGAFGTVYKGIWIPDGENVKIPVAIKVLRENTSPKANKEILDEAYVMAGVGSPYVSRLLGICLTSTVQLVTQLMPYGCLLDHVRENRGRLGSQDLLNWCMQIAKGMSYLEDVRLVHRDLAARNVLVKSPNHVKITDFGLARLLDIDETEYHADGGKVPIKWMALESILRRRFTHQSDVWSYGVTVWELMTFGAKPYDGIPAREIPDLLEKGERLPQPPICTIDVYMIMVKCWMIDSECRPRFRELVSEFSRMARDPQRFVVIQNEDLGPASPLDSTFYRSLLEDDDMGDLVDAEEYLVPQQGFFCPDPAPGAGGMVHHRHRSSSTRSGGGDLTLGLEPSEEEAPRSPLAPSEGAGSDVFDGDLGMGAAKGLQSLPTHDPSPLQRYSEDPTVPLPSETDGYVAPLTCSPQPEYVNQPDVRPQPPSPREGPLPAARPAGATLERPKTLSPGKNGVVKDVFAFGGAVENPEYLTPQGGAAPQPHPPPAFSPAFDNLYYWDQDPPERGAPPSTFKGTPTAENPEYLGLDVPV

Structure (SMILES) | viability [1] [%] | Her2 level [2] | viability [3] | viability [4] | viability [5] | differential viability (reversal) ([6]; H69AR cells + 2 uM doxorubicin) | viability [6, 9] [%] | viability [6, 10] [%] | inhibition [7] | inhibition [8]
Cc1cc(C(=O)NCCCN2CCOCC2)n(-c2ccccc2)n1 | 94.5 | 100% (inactive) | 94.5% (inactive) | 106% (inactive) | 102% (inactive) | 9.44% (inactive) | 92.2 | 102 | -2.27% (inactive) | 3.61% (inactive)
COc1ccc(Oc2c(C)oc3cc(OC(=O)N4CCOCC4)ccc3c2=O)cc1 | 91 | 99% (inactive) | 91% (inactive) | 105% (inactive) | 101% (inactive) | -0.51% (inactive) | 101 | 101 | -5.6% (inactive) | -5.08% (inactive)
Cc1nn(-c2ccc(F)cc2)c2sc(C(=O)OCC(=O)N3CCC(C)CC3)cc12 | 93 | 102% (inactive) | 93% (inactive) | 76.8% (inactive) | 102% (inactive) | 9.16% (inactive) | 92.6 | 102 | -3.87% (inactive) | -5.81% (inactive)
S=C(c1ccc(-c2cc(Cl)ccc2Cl)o1)N1CCOCC1 | 80.5 | 85% (inactive) | 80.5% (inactive) | 86.4% (inactive) | 98.5% (inactive) | -8.1% (inactive) | 107 | 98.5 | -0.4% (inactive) | 5.16% (inactive)
CC1CCCC(C(=O)OCc2ccccc2)N1 (stereo not given) | 119 | 94% (inactive) | 119% (inactive) | 102% (inactive) | 97.2% (inactive) | 6.15% (inactive) | 91 | 97.2 | -2.63% (inactive) | -1.11% (inactive)
O=C(O)CCCNS(=O)(=O)c1ccc(NCc2ccccc2)c(C(=O)O)c1 | 87 | 94% (inactive) | 87% (inactive) | 92.3% (inactive) | 93% (inactive) | 1.6% (inactive) | 91.4 | 93 | -6.89% (inactive) | 0.83% (inactive)
CC(=Nc1ccc(C)c(C)c1)C1=C(O)CCC1=O | 102 | 88.5% (inactive) | 102% (inactive) | 95.1% (inactive) | 94.7% (inactive) | 12% (inactive) | 82.8 | 94.7 | -3.73% (inactive) | -2.46% (inactive)
Nn1c(SCC(=O)Nc2ccc(Oc3ccccc3)cc2)nnc1C1CC1 | 98.5 | 100% (inactive) | 98.5% (inactive) | 69.1% (inactive) | 75.7% (inactive) | -9.75% (inactive) | 85.4 | 75.7 | -5.6% (inactive) | -12.1% (inactive)
Cc1cc(/C=N/n2cnnc2)c(C)n1-c1ccc(Cl)cc1Cl | 99.5 | 64.5% (inactive) | 99.5% (inactive) | 92.3% (inactive) | 90.6% (inactive) | 10.1% (inactive) | 80.5 | 90.6 | -5.54% (inactive) | -6.17% (inactive)
Cc1c(NC2=NC3(CCCCC3)Cc3ccccc32)c(=O)n(-c2ccccc2)n1C | 79.5 | 108% (inactive) | 79.5% (inactive) | 95.5% (inactive) | 92.5% (inactive) | 5.08% (inactive) | 87.5 | 92.5 | -5.13% (inactive) | 2.67% (inactive)
CC(C)CNC(=O)c1ccccc1NC(=O)c1ccc(CN2CCOCC2)cc1 | 92.5 | 96% (inactive) | 92.5% (inactive) | 106% (inactive) | 99.6% (inactive) | 11.9% (inactive) | 87.7 | 99.6 | -5.68% (inactive) | 1.8% (inactive)
Cc1cnc(C(=O)OCC(=O)Nc2ccc(Oc3ccccc3)cc2)cn1 | 77 | 102% (inactive) | 77% (inactive) | 91.5% (inactive) | 91.9% (inactive) | 9.6% (inactive) | 82.3 | 91.9 | 5.51% (inactive) | -21.7% (inactive)
C=CCn1c(SCC2=C(C(=O)OCC)C(C)NC(=O)N2)nnc1C1CCCCC1 (stereo not given) | 100 | 105% (inactive) | 100% (inactive) | 83.6% (inactive) | 91.5% (inactive) | -4.74% (inactive) | 96.2 | 91.5 | -5.06% (inactive) | -0.98% (inactive)
Cc1cc(C)n(CC2CC(=O)N(c3ccc(Cl)c(Cl)c3)C2=O)n1 (stereo not given) | 112 | 96.5% (inactive) | 112% (inactive) | 89.9% (inactive) | 104% (inactive) | 10.4% (inactive) | 93.4 | 104 | -4.79% (inactive) | -9.05% (inactive)
O=P(O)(O)c1ccccc1OCCOCCOc1ccccc1P(=O)(O)O | 101 | 89.5% (inactive) | 101% (inactive) | 111% (inactive) | 92% (inactive) | 5.91% (inactive) | 86.1 | 92 | -6.08% (inactive) | 0.5% (inactive)
O=C(c1ccc(Cl)cc1)N(Cc1cccs1)C1CCS(=O)(=O)C1 (stereo not given) | 100 | 138% (inactive) | 100% (inactive) | 117% (inactive) | 89.2% (inactive) | -8.41% (inactive) | 97.6 | 89.2 | -3.29% (inactive) | 7.7% (inactive)
